Assay results as given in ChEMBL document CHEMBL2040727, “Substituted thiazoles VI. Synthesis and antitumor activity of new 2-acetamido- and 2 or 3-propanamido-thiazole analogs” (2012).

Key:
Assay type in all cases: functional
NCI-H522 = test: Growth inhibition of human NCI-H522 cells at 10 uM after 48 hrs by coulter counter analysis; conditions: NCI-H522, 48 h, read-out: GI
Outline: (§1)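 Single-dose NCI 60-line panel screen of test compounds. Cells grown in RPMI 1640 with 10% FBS. Compounds dissolved in DMSO, then diluted in phosphate buffer saline (final DMSO below 1%). Wells run in duplicate at 6 × 10⁴ cells/ml. Controls held PBS and DMSO at matching dilutions. Incubation 48 h at 37 °C under humidified 5% CO2. Cells diluted tenfold in saline and counted by Coulter counter. Percent growth inhibition taken from mean-graph of treated-cell growth.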

COLO 205 = test: Growth inhibition of human COLO205 cells at 10 uM after 48 hrs by coulter counter analysis; conditions: COLO 205, 48 h, read-out: GI; outline: as §1
CAKI-1 = test: Growth inhibition of human Caki1 cells at 10 uM after 48 hrs by coulter counter analysis; conditions: CAKI-1, 48 h, read-out: GI; outline: as §1
OVCAR-3 = test: Growth inhibition of human OVCAR3 cells at 10 uM after 48 hrs by coulter counter analysis; conditions: OVCAR-3, 48 h, read-out: GI; outline: as §1
SN12C = test: Growth inhibition of human SN12C cells at 10 uM after 48 hrs by coulter counter analysis; conditions: read-out: GI; outline: as §1
OVCAR-5 = test: Growth inhibition of human OVCAR5 cells at 10 uM after 48 hrs by coulter counter analysis; conditions: OVCAR-5, 48 h, read-out: GI; outline: as §1
NCI-H226 = test: Growth inhibition of human NCI-H226 cells at 10 uM after 48 hrs by coulter counter analysis; conditions: NCI-H226, 48 h, read-out: GI; outline: as §1
HOP-62 = test: Growth inhibition of human HOP62 cells at 10 uM after 48 hrs by coulter counter analysis; conditions: HOP-62, 48 h, read-out: GI; outline: as §1
[1] = Growth inhibition of human Hs 578T cells at 10 uM after 48 hrs by coulter counter analysis; conditions: read-out: GI; outline: as §1
SK-MEL-28 = test: Growth inhibition of human SK-MEL-28 cells at 10 uM after 48 hrs by coulter counter analysis; conditions: SK-MEL-28, 48 h, read-out: GI; outline: as §1
BT-549 = test: Growth inhibition of human BT549 cells at 10 uM after 48 hrs by coulter counter analysis; conditions: BT-549, 48 h, read-out: GI; outline: as §1
OVCAR-8 = test: Growth inhibition of human OVCAR8 cells at 10 uM after 48 hrs by coulter counter analysis; conditions: OVCAR-8, 48 h, read-out: GI; outline: as §1
786-0 = test: Growth inhibition of human 786-0 cells at 10 uM after 48 hrs by coulter counter analysis; conditions: 786-0, 48 h, read-out: GI; outline: as §1
MDA-MB-435 = test: Growth inhibition of human MDA-MB-435 cells at 10 uM after 48 hrs by coulter counter analysis; conditions: MDA-MB-435, 48 h, read-out: GI; outline: as §1
LOX IMVI = test: Growth inhibition of human LOXIMVI cells at 10 uM after 48 hrs by coulter counter analysis; conditions: read-out: GI; outline: as §1
SNB-19 = test: Growth inhibition of human SNB19 cells at 10 uM after 48 hrs by coulter counter analysis; conditions: SNB-19, 48 h, read-out: GI; outline: as §1
Malme-3M = test: Growth inhibition of human MALME-3M cells at 10 uM after 48 hrs by coulter counter analysis; conditions: read-out: GI; outline: as §1
MDA-MB-468 = test: Growth inhibition of human MDA-MB-468 cells at 10 uM after 48 hrs by coulter counter analysis; conditions: MDA-MB-468, 48 h, read-out: GI; outline: as §1
[2] = Growth inhibition of human NCI-ADR-RES cells at 10 uM after 48 hrs by coulter counter analysis; conditions: read-out: GI; outline: as §1
IGROV-1 = test: Growth inhibition of human IGROV1 cells at 10 uM after 48 hrs by coulter counter analysis; conditions: IGROV-1, 48 h, read-out: GI; outline: as §1
EKVX = test: Growth inhibition of human EKVX cells at 10 uM after 48 hrs by coulter counter analysis; conditions: read-out: GI; outline: as §1
SF-268 = test: Growth inhibition of human SF268 cells at 10 uM after 48 hrs by coulter counter analysis; conditions: SF-268, 48 h, read-out: GI; outline: as §1
MDA-MB-231 = test: Growth inhibition of human MDA-MB-231 cells at 10 uM after 48 hrs by coulter counter analysis; conditions: MDA-MB-231, 48 h, read-out: GI; outline: as §1

Row | Compound | inhibition of growth at 10 µM (COLO 205) | inhibition of growth at 10 µM (CAKI-1) | inhibition of growth at 10 µM (OVCAR-3) | inhibition of growth at 10 µM (SN12C) | inhibition of growth at 10 µM (OVCAR-5) | inhibition of growth at 10 µM (NCI-H226) | inhibition of growth at 10 µM (HOP-62) | inhibition of growth at 10 µM [1] | inhibition of growth at 10 µM (SK-MEL-28) | inhibition of growth at 10 µM (BT-549) | inhibition of growth at 10 µM (OVCAR-8) | inhibition of growth at 10 µM (786-0) | inhibition of growth at 10 µM (MDA-MB-435) | inhibition of growth at 10 µM (LOX IMVI) | inhibition of growth at 10 µM (SNB-19) | inhibition of growth at 10 µM (Malme-3M) | inhibition of growth at 10 µM [2] | inhibition of growth at 10 µM (IGROV-1) | inhibition of growth at 10 µM (EKVX) | inhibition of growth at 10 µM (SF-268) | further results
1 | Cc1cnc(NC(=O)CCN2CCN(c3ccccc3)CC2)s1 | < 10% | < 10% | < 10% | < 10% | < 10% | < 10% | < 10% | < 10% | < 10% | < 10% | < 10% | < 10% | < 10% | < 10% | < 10% | < 10% | < 10% | < 10% | 11.4% | < 10% | inhibition of growth at 10 µM (NCI-H522): < 10%; inhibition of growth at 10 µM (MDA-MB-468): < 10%; inhibition of growth at 10 µM (MDA-MB-231): < 10%
2 | CCOC(=O)c1sc(NC(=O)CCN2CCN(C)CC2)nc1C | < 10% | 12.5% | < 10% | < 10% | < 10% | < 10% | < 10% | < 10% | < 10% | < 10% | < 10% | < 10% | < 10% | 15.5% | < 10% | < 10% | < 10% | < 10% | 15.9% | < 10% | inhibition of growth at 10 µM (NCI-H522): 12.9%; inhibition of growth at 10 µM (MDA-MB-468): 25.2%; inhibition of growth at 10 µM (MDA-MB-231): < 10%
3 | O=C(CN1CCN(c2ccccc2)CC1)Nc1nc(-c2ccccc2)cs1 | 12.4% | 36.6% | < 10% | 17.3% | < 10% | 19.1% | < 10% | < 10% | < 10% | 11.3% | < 10% | < 10% | < 10% | 11.5% | 10.1% | 23.4% | 23% | 26.5% | < 10% | < 10% | inhibition of growth at 10 µM (NCI-H522): 29.7%; inhibition of growth at 10 µM (MDA-MB-468): 30.4%; inhibition of growth at 10 µM (MDA-MB-231): 29.2%
4 | CCOC(=O)c1sc(NC(=O)CCN2CCOCC2)nc1C | < 10% | < 10% | < 10% | < 10% | < 10% | < 10% | < 10% | < 10% | < 10% | < 10% | < 10% | < 10% | < 10% | < 10% | < 10% | < 10% | < 10% | < 10% | < 10% | < 10% | inhibition of growth at 10 µM (NCI-H522): < 10%; inhibition of growth at 10 µM (MDA-MB-468): < 10%; inhibition of growth at 10 µM (MDA-MB-231): < 10%
5 | CN1CCN(CCC(=O)Nc2nc(-c3ccccc3)cs2)CC1 | < 10% | 15.9% | < 10% | 17.2% | < 10% | 17.4% | 14.5% | 10.5% | < 10% | 16.5% | < 10% | < 10% | < 10% | 11.1% | < 10% | 12.7% | 13% | 10.6% | < 10% | < 10% | inhibition of growth at 10 µM (NCI-H522): 16.5%; inhibition of growth at 10 µM (MDA-MB-468): < 10%; inhibition of growth at 10 µM (MDA-MB-231): 11.6%
6 | CCOC(=O)c1sc(NC(=O)CN(C)C)nc1C | < 10% | < 10% | < 10% | < 10% | < 10% | < 10% | < 10% | < 10% | < 10% | < 10% | < 10% | < 10% | < 10% | < 10% | < 10% | < 10% | < 10% | < 10% | < 10% | < 10% | inhibition of growth at 10 µM (NCI-H522): < 10%; inhibition of growth at 10 µM (MDA-MB-468): < 10%; inhibition of growth at 10 µM (MDA-MB-231): < 10%
7 | O=C(CCCl)Nc1nc(-c2ccccc2)cs1 | 55.6% | 69.3% | 98% | 57.2% | 35.7% | 29.3% | 51.4% | < 10% | 19.4% | 74.5% | 56.1% | 36.7% | 68.2% | 47.8% | 29.3% | 68.2% | 59.6% | 50% | 24.1% | 63% | inhibition of growth at 10 µM (MDA-MB-231): 53.5%
8 | Cc1cnc(NC(=O)CN2CCN(C)CC2)s1 | < 10% | < 10% | < 10% | < 10% | < 10% | < 10% | < 10% | < 10% | < 10% | < 10% | < 10% | < 10% | < 10% | < 10% | < 10% | < 10% | < 10% | < 10% | < 10% | < 10% | inhibition of growth at 10 µM (NCI-H522): < 10%; inhibition of growth at 10 µM (MDA-MB-468): < 10%; inhibition of growth at 10 µM (MDA-MB-231): < 10%
9 | CCOC(=O)c1sc(NC(=O)CCN2CCN(c3ccccc3)CC2)nc1C | < 10% | < 10% | < 10% | < 10% | < 10% | < 10% | < 10% | < 10% | < 10% | < 10% | < 10% | < 10% | < 10% | < 10% | < 10% | 12% | < 10% | < 10% | < 10% | < 10% | inhibition of growth at 10 µM (NCI-H522): < 10%; inhibition of growth at 10 µM (MDA-MB-468): < 10%; inhibition of growth at 10 µM (MDA-MB-231): < 10%
